# NPY-Y2 PAM-ag: potentiates or activates human NPY-Y2 receptor | P49146 | cells expressing NPY-Y2, potentiator/agonist read-out | activation, % at 3.6 µM | 220,000 compounds, 0.45% hits | AID 1359; in the data active means activation above about 27%;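 further: cells stimulated with NPY near EC25 plus isoproterenol at EC100; 0% = vehicle plus submaximal agonist and 100% = vehicle plus saturating agonist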
# Target sequence (P49146 whole entry, looked up): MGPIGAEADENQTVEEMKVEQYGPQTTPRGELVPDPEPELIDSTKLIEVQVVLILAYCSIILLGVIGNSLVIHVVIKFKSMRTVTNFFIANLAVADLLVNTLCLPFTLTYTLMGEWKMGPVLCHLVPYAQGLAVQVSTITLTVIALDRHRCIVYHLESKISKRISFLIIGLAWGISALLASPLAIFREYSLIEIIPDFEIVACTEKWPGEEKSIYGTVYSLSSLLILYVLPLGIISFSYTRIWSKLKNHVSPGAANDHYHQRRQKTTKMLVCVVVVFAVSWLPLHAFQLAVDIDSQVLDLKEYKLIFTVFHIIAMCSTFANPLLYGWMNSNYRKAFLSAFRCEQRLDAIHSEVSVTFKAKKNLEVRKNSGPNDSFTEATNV
# NPY Y1 blocker: blocks the human neuropeptide Y Y1 receptor; P25929; 200,000 compounds, 1% hits; HEK293-CNG Y1 cells, membrane potential fluorescence; NPY at EC95, then isoproterenol; AID 1040; inhibition, % at 3.6 µM;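 active means inhibition above the campaign mean inhibition of all tested compounds plus 3 SD, cut at about 20% in these data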;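 further: 0% = DMSO wells given NPY plus isoproterenol and 100% = isoproterenol alone without NPY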
#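 Assay system: HEK293 Y1/CNG channel cell line; Doses: single compound dose of 3.6 µM, 0.4% DMSO; Timing: dye 3 h, compound 60 min room temperature, stimulation 45 min; Technique: Membrane-potential fluorescent dye readout; Measure: % inhibition of NPY effect.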
# S1P4 antag: blocks the human S1P4 receptor. O95977. S1P4-expressing cells, antagonist mode, reporter read-out. inhibition, % at 4.98 µM. 220,000 compounds, 0.26% hits. AID 1510; in the data active means inhibition above about 29%;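 further: 0% = wells stimulated with agonist and 100% = vehicle wells without agonist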
# NPY Y2 blocker: NPY-Y2 (human) receptor antagonism; NPY-Y2 expressing cells, antagonist mode; AID 793; 140,000 compounds, 0.99% hits; inhibition, % at 2.7 µM; P49146; in the data active means inhibition above about 17%;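 further: 0% = vehicle with agonist challenge and 100% = reference antagonist with challenge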
# S1P4 ag: human S1P4 receptor agonism | 220,000 compounds, 0.35% hits | AID 1509 | activation, % at 4.98 µM | O95977 | S1P4-expressing cell line, agonist reporter assay; in the data active means activation above about 11%;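 further: 0% = DMSO vehicle and 100% = reference agonist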
# NPY1 pot ag: potentiates or activates human NPY-Y1 receptor. AID 1304. P25929. 220,000 compounds, 0.37% hits. activation, % at 3.6 µM. NPY-Y1 expressing cells, potentiator/agonist activation; in the data active means activation above about 33%, passing the limit was not always enough;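 further: cells stimulated with NPY at EC10 then isoproterenol at EC100; 0% = low agonist plus stimulus and 100% = saturating agonist plus stimulus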
# NPY1 antag ctr: human NPY-Y1 antagonism in NPY-Y2 counter-screen; cell-based NPY-Y1 antagonism counterscreen; shares compounds with NPY Y2 blocker; 710 compounds, 19% hits; inhibition, % at 3.6 µM; in the data active means inhibition above about 20%;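 further: cells challenged with NPY then isoproterenol with cAMP sensed through a CNG channel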
# NPY2 antag conf: human NPY-Y2 antagonism, confirmation | shares compounds with NPY Y2 blocker | HEK293 NPY-Y2 CNG channel, membrane potential fluorescence | inhibition, % at 2.8 µM | 710 compounds, 32% hits;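 active means mean inhibition of triplicate wells above the hit cutoff set in the primary screen, cut at about 17% in these data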;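 further: 0% = DMSO with NPY challenge and 100% = BIIE0246 high control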
# * marks the source's active call; other numbers are inactive results; · = no result given. Rows were chosen to be rich in hits. Some 2.4% of all compounds tested hit in one or more screens of this group.
SMILES,NPY-Y2 PAM-ag,NPY Y1 blocker,S1P4 antag,NPY Y2 blocker,S1P4 ag,NPY1 pot ag,NPY1 antag ctr,NPY2 antag conf
Cc1c2c(nc3ccccc13)OCC2,-2,1,7,-1,0,-10,·,·
Clc1cccc(Cl)c1CSc1cc2c(nn1)-c1ccccc1CC2,-5,-2,-9,1,4,-10,·,·
CCCCNC(=O)c1onc(CSc2ccccc2F)c1C(=O)O,-21,16,8,37*,0,-35,20,18*
COc1ccc(C(=O)N/C(=C/c2cccs2)C(=O)NCCCn2ccnc2)cc1OC,-1,-2,1,22*,2,-3,-2,4
CCCSc1nnc(CSc2nc(C)cc(C)n2)n1C,14,0,-3,·,1,-3,·,·
COCCNC(=S)N1CCN(S(C)(=O)=O)CC1,-3,1,11,·,0,13,·,·
COC(=O)C/C=C/[C@@H](C)[C@@H](/C=N/OC[C@H]1O[C@H](c2ccccc2)C=C[C@@H]1Oc1ccc(OC)cc1)OC,2,25*,9,19*,1,-39,·,·
Cc1cccc(-c2nc3ccccc3c(=O)n2NC(=S)N(C)C)c1,-2,1,-1,2,-1,-11,·,·
O=C(Oc1ccc(Br)cc1C(=S)N1CCCC1)c1ccccc1Cl,-7,5,-10,10,1,-25,·,·
Cc1ccc(N)c(C(O)(C(F)(F)F)C(F)(F)F)c1,3,3,5,3,-1,7,·,·
COc1ccc(Nc2ncnc3ccccc23)c(OC)c1,20,2,-3,0,0,-7,·,·
COc1ccc(O)c(-c2cc(-c3cccs3)[nH]n2)c1,42*,-23,5,-8,-1,58*,·,·
OC(COC(c1ccccc1)c1ccccc1)CN1CCOCC1 (configuration not stated),-12,9,7,·,2,-9,·,·
CN(C)S(=O)(=O)Oc1cccc(C(=O)Nc2ccc([N+](=O)[O-])cc2)c1,17,-9,-20,·,0,11,·,·
CC(Cc1ccccc1)NC(=O)/C=C/c1ccc([N+](=O)[O-])cc1 (configuration not stated),3,0,-6,0,-3,1,·,·
Cn1ccnc1SCC(=O)Nc1cccc(O)c1,13,7,-9,18*,1,-7,-3,-2
CCCC(=O)Nc1ccc2oc(-c3ccncc3)nc2c1,0,-2,-12,-1,0,-14,·,·
Cc1c(NC(=O)C(Sc2ccccc2)c2ccccc2)cccc1[N+](=O)[O-] (configuration not stated),-10,6,-22,18*,1,1,8,12
CS(=O)(=O)N(CC(=O)NCCSCc1cccc(Cl)c1)c1ccc2c(c1)OCO2,6,0,1,2,0,1,·,·
COc1cc(/C(C)=N\NC(=O)CSc2nc3ccccc3n2C)ccc1O,-11,·,0,·,0,-1,·,·
COc1ccc(N(CC(=O)N/N=C/c2ccc(OC3CSC3)cc2)S(=O)(=O)c2ccccc2)cc1,8,0,-11,21*,3,17,22*,54*
N#C/C(=C\c1cn(Cc2ccc(F)cc2)c2ccccc12)C(=O)NCc1ccco1,3,0,-26,18*,2,-14,1,5
O=C1OC(c2ccccc2)/C(=C(/O)c2ccccc2)C1=O (configuration not stated),62*,0,2,5,-3,103*,·,·
CN(C)C(=O)C1C2NC(=S)N(c3ccc(Cl)cc3)C1(C)Oc1ccc(Cl)cc12 (configuration not stated),89*,-9,2,·,1,92*,·,·
CCOC(=O)C1CCCN(c2nc(C)nc3c2oc2ccccc23)C1 (configuration not stated),-22,7,-10,18*,0,-10,15,14
SMILES,NPY-Y2 PAM-ag,NPY Y1 blocker,S1P4 antag,NPY Y2 blocker,S1P4 ag,NPY1 pot ag,NPY1 antag ctr,NPY2 antag conf
CCC(C)(C(=O)NC1CCCCC1)N(Cc1ccco1)C(=O)c1ccccn1 (configuration not stated),-19,14,0,17*,1,-20,12,9
OC(COc1cccc2ccccc12)CN1CCCC1 (configuration not stated),94*,-15,8,3,0,99*,·,·
O=C(Nc1cccc(C(F)(F)F)c1)C(SCCO)c1ccccc1 (configuration not stated),4,2,-10,1,4,8,·,·
Cc1ccc(CNC(=O)/C=C/c2c(Cl)cccc2Cl)cc1,0,-4,-10,2,1,-9,·,·
Cc1ccc(C(C(=O)NC2CCCCC2)N(Cc2cccnc2)C(=O)C2COc3ccccc3O2)o1 (configuration not stated),2,7,5,25*,2,8,3,8
O=C(c1ccccc1)N1CCN(C(=O)c2ccncc2)CC1,0,-5,-11,2,2,-3,·,·
Cc1ccc(Nc2nc(N)nc(CSc3nc(C)cc(C)n3)n2)cc1,11,7,3,29*,-3,11,1,3
O=C(N[C@@H](Cc1ccccc1)C(=O)O)c1ccncc1,2,-2,-9,·,1,-2,·,·
CCOC(=O)CN(C#N)c1nc(N(C)C)nc(N(C)C)n1,1,-2,-15,·,2,15,·,·
c1ccc(COc2ccc(OCCCCN3CCCCC3)cc2)cc1,-19,14,4,27*,0,-21,10,39*
O=C(NC1CCCCC1)C(c1ccccc1F)N(Cc1ccco1)C(=O)Cn1nnc2ccccc21 (configuration not stated),-35,72*,-4,57*,-2,-84,·,·
CN(C)c1nccc(N(Cc2ccccc2)Cc2ccccc2)c1C#N,-37,66*,18,22*,-1,-93,·,·
CCCCNC(=O)c1onc(CSc2cccc(C)c2)c1C(=O)O,-32,20,7,21*,0,-43,18,12
COc1cc(S(=O)(=O)N2CCN(Cc3ccc4c(c3)OCO4)CC2)c(C)cc1C,-6,15,-17,6,0,-16,·,·
CS(=O)(=O)N(CC(=O)N1CCN(Cc2ccc3c(c2)OCO3)CC1)Cc1ccc(Cl)cc1,-7,15,-18,23*,-1,-15,9,4
COCCCN1C(=O)CS/C1=N\S(=O)(=O)c1ccccc1,-11,·,-12,·,0,7,·,·
